Where no end group is shown, it is not given here. The star is where a group is joined. αGalNAc = CC(=O)N[C@@H]1[C@@H](O)[C@@H](O)[C@@H](CO)O[C@@H]1*
target: K^b molecules (Mus musculus, UniProt P01901); experiment: not given; type: binding, murine
Summary of the method: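 Kb was affinity-purified from filtered Nonidet P-40 lysates of EL-4 cells. 5–10 nM Kb was incubated with a 125I-labelled known Kb-binding peptide plus test compound for 48 h in PBS with 0.05% Nonidet P-40 and protease inhibitors. Bound and free peptide were separated by gel filtration on TSK columns. IC50 is the amount inhibiting 50% of radioligand binding.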

Molecule	IC50 [nM]
AIIAAFAAL [AIIAAFAAL]	10
AAAAAFAAL [AAAAAFAAL]	610
SSSSFSSL [SSSSFSSL]	509
AIAAAFAAL [AIAAAFAAL]	240
GGGGFGGL [GGGGFGGL]	53000
AAAAFAAL [AAAAFAAL]	75
AAIAAFAAL [AAIAAFAAL]	90

target: K^b molecules (MHC class I H-2K^b) purified from EL-4 cells (mouse (endogenous in EL-4)); experiment: radioligand binding

Molecule	IC50 [nM]
AIIASFAAL (βGal-[1→3]-α-GalNAc-O-serine (TF antigen) at position 5) [AIIA(βGal-[1→3]-α-GalNAc-O-ser)FAAL]	4
AIIAS(αGalNAc)FAAL [AIIA(GalNac-O-ser)FAAL]	4

Further lines, results first:

IC50 [nM]	Molecule
75	AAAAFAAL
10	AIIAAFAAL
4	AIIASFAAL
509	SSSSFSSL
53000	GGGGFGGL

— PMC2213299 (The Journal of Experimental Medicine, 2004)
